Source: PubChem
Yeast lifespan up – yeast lifespan extension; S. cerevisiae growth with nicotinamide, OD615; deaD strain in restrictive glucose medium; inhibition of the nicotinamide effect, % at 10 µM; 130,000 compounds, 0.68% hits; AID 775;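 active = inhibition above a set limit, placed 3 SD over the median of all compounds, cut at about 26% in these data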;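 note: 0% = nicotinamide-treated wells and 100% = cells grown without nicotinamide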
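Measured by: optical density (absorbance) at 615 nm; System: modified budding yeast, DeaD strain; Medium: restrictive CSMM-D dextrose medium; Timing: 4 h preincubation then 48 h treatment at 30 °C.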
RAM network inh – yeast RAM network inhibition; S. cerevisiae dse1pr::URA3 reporter, 5-FOA growth OD615, 2 d; analog-sensitive cbk1-as2 kinase mutant strain; inhibition, % at 50 µM; 190,000 compounds, 1.8% hits;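 active = inhibition above a set limit, 3 SD over mean compound inhibition, cut at about 8.4% in these data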;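 note: 0% = DMSO-only wells with no growth and 100% = 10 µM 1-NA-PP1 full growth; inhibition rescues growth on 5-FOA so higher OD means more RAM inhibition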
Yeast growth inh – yeast BB579 growth reduction in restrictive medium | AID 804 | 140,000 compounds, 0.51% hits | inhibition, % at 10 µM | S. cerevisiae BB579 growth, OD615, 48 h;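 active = inhibition above a set limit, 3 SD over the mean compound inhibition, cut at about 44% in these data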
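Test system: DeaD yeast strain BB579 / Buffer or medium: restrictive glucose-based CSMM-D medium / Doses: single 10 µM dose / Schedule: 4 h cell preincubation, 48 h compound exposure, 30 °C humidified / Technique: culture absorbance at 615 nm / Controls: amphotericin B positive control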
An asterisk follows results filed as active; . = not tested or not shown. Sampled rows, rich in hits. Any-hit rate of the full collection: about 2.6%.

SMILES	Yeast lifespan up	RAM network inh	Yeast growth inh
O=C(NC1CC1)c1ccc2c(Cl)c3c(nc2c1)CCCC3	.	2	.
CCN=C1SC(CC(=O)NCCc2ccc(OC)cc2)C(=O)N1CC (stereo not drawn)	4	1	-68
COc1ccc(CC(=O)NNc2ncnc3c2cnn3-c2ccc(C)cc2)cc1OC	-2	2	0
COc1ccccc1NC(=O)c1c(Nc2ccccc2F)sc(C(=O)Nc2cccc(Cl)c2)c1N	8	11*	-54
CCc1cccc(C)c1NC(=S)N(Cc1cccnc1)Cc1ccco1	4	2	-34
CC1=C/C(=N\OS(=O)(=O)c2ccccc2)C(C(C)C)=CC1=O	-12	0	100*
CN(C)C(=O)C1CCC(=O)N1Cc1cccs1 (stereo not drawn)	.	1	.
COc1ccc(C2c3[nH]c4ccccc4c3CCN2Cc2cccn2-c2ncccn2)cc1C (stereo not drawn)	.	1	.
Cc1cc(C)n2c(Br)c(CSc3nc4ccccc4s3)nc2n1	9	3	-70
O=C(C[n+]1ccc(C(=O)NCc2ccccc2)cc1)c1ccc(OC(F)F)cc1	.	0	.
CC(=O)OCC(=O)Nc1ccccc1OC(F)F	.	0	.
O=C(CCN1C(=O)C2CCCCC2C1=O)Nc1ccc(F)c(F)c1F (stereo not drawn)	.	2	.
CSc1nnc(NC(=O)c2ccc(S(=O)(=O)N(C)C)cc2)s1	.	3	.
O=c1c2cc(N3CCOCC3)ccc2[nH]c(=S)n1Cc1ccccc1Cl	.	8.5*	.
COC(=O)c1ccc2c(=O)n(-c3ccccc3F)c(=S)[nH]c2c1	.	3	.
Cc1ccc(S(=O)(=O)C(C#N)c2nc3ccccc3nc2N2CCCC2)cc1 (stereo not drawn)	72*	2	-60
Cc1ccccc1Nc1nnc(SCC(=O)Nc2ccccc2[N+](=O)[O-])s1	-3	8.7*	-39
CC(=O)NC(c1cccc([N+](=O)[O-])c1)c1c(OC(C)=O)ccc2ccccc12 (stereo not drawn)	.	1	-37
COc1ccc(N2CCN(C(=S)Nc3cccc(C)c3C)CC2)cc1	4	10*	-74
CCN1CCN(CC(=O)Nc2ccc(Cl)c(S(=O)(=O)N(C)C)c2)CC1	.	1	.
S=c1[nH]nc(CCc2ccccc2)n1-c1ccccc1	1	-1	21
Cc1ccc(N2CCN(C(=O)c3ccccc3)CC2)c(C)c1	-9	3	-32
COC(=O)C1=C(C(=O)OC)SC(=C2C(=S)C(C)(C)N(C(=O)C3CC3)c3ccccc32)S1	1	6	-51
O=C(CCC1CCCCC1)Nc1ccccc1C(=O)N1CCOCC1	.	0	.
Cc1ccc(NC(=O)/C(=C/c2ccco2)c2ccccc2)c(C)c1	-10	3	-71
SMILES	Yeast lifespan up	RAM network inh	Yeast growth inh
CN(C)c1ccc(C(=O)c2ccccc2C(=O)O)c(O)c1	0	1	-5
Cc1ccc(S(N)(=O)=O)cc1NC(=O)/C=C/c1ccc2c(c1)OCO2	.	3	.
CN(Cc1ccccc1NS(=O)(=O)c1ccc2ccccc2c1)C1CCCCC1	.	1	.
c1ccc(-c2nnc(-c3ccccn3)nc2NC2CCCCC2)cc1	-18	-1	94*
Cc1oc(-c2ccccc2)cc1C(=O)Nc1cccc(/C=C\C(=O)O)c1	.	8.5*	.
COc1ccc(COc2cc(-c3cccc(OC)c3)nc3ccc(NC(=O)c4ccc(C)cc4)cc23)cc1	3	8.6*	-39
CC(O)C(NS(=O)(=O)c1ccc(Cl)cc1)C(=O)OCC(=O)c1c[nH]c2ccccc12 (stereo not drawn)	.	0	.
C=CCC1(N(C(C)=O)c2ccccc2C)CCCCC1	.	-2	.
CCOC(=O)/C(C#N)=C/c1cc2ccc(C)cc2nc1Cl	32*	3	-7
OC(CNCCc1ccc(C(F)(F)F)cc1)COc1cccc2ccccc12 (stereo not drawn)	-6	-1	-4
COc1coc(C(O)CN)cc1=O (stereo not drawn)	-3	0	-42
CC(=O)CC(c1ccccc1)S(=O)(=O)c1ccc(C)cc1 (stereo not drawn)	-7	2	10
COC(=O)Cc1cc(=O)n(-c2nc3ccccc3[nH]2)[nH]1	-6	2	72*
O=C(O)c1c(-c2ccc(Cl)cc2)cn2ccccc12	.	1	.
Cc1cc(C)cc(-n2c(C)cc(C=C(C#N)C#N)c2C)c1	-12	3	-8
O=C(NCC1CCCO1)C(c1cccs1)N(Cc1cccs1)C(=O)c1ccc(-c2ccccc2)[nH]1 (stereo not drawn)	0	8.4*	-18
O=S(=O)(c1ccccc1)c1ncc(C(F)(F)F)cc1O	.	2	.
COc1cccc2cc(-c3nnc(SCC(=O)NCc4ccccc4)n3C)oc12	-2	9.1*	-27
CCOC(=O)c1c(C)[nH]c(C)c1C(=O)CSc1nc2ccccc2c(=O)n1-c1ccc(F)cc1	.	8	.
O=C(CCCn1c(=O)c2ccccc2n(CC(=O)N2CCN(c3ccccc3)CC2)c1=O)NCc1ccco1	.	1	.
CC1CN(C(=O)Nc2cccc(Cl)c2)C2(CCCCCC2)O1 (stereo not drawn)	.	0	.
Cc1cc(C)c2nc(-c3ccccn3)cc(C(=O)NCc3ccc(S(N)(=O)=O)cc3)c2c1	.	0	.
CC1=C/C(=N\OS(=O)(=O)c2ccccc2)C(C)=CC1=O	-19	-1	100*
O=C(Nc1ccccc1O)c1nc(Cl)ccc1Cl	.	1	.
CC(C)(C)C1CCC(=NNC(=O)C(=O)NCc2ccco2)CC1 (stereo not drawn)	.	1	.
SMILES	Yeast lifespan up	RAM network inh	Yeast growth inh
O=C1NC2(CCCCC2)C(=O)N1Cc1ccc([N+](=O)[O-])cc1	5	1	-40
CCCC(=Nc1ccccc1OC)C1=C(O)CC(c2ccccc2)CC1=O (stereo not drawn)	59*	0	-20
Cc1oc(-c2cccc3ccccc23)nc1CN1CCC[C@H]1CO	.	0	.
Cc1nc(N/N=C/c2ccccn2)sc1C	-3	0	44*
O=C(COc1ccc(Cl)cc1Cl)NCc1ccncc1	-21	0	-16
Cc1cc(C)c(NC(=O)COC(=O)/C=C/c2cccs2)c(C)c1	1	5	-46
CNc1oc(Cc2cccc3ccccc23)nc1C#N	-9	1	-50
Cc1c(/C(O)=C2/C(=O)C(=O)N(Cc3cccnc3)C2c2ccccn2)cnn1-c1ccccc1 (stereo not drawn)	.	0	.
COc1cc(/C=N/N2C(=O)CSC2=S)cc(Br)c1O	.	0	.
CC(=O)C1=C(C)N(Cc2ccccc2)C(=O)N[C@@H]1c1cccc(C(F)(F)F)c1	29*	1	-27
CC1CCC2(CC1)NC(=S)N(c1ccccc1)N2 (stereo not drawn)	-14	1	69*
CCN1/C(=C\C=C(C(C)=O)C(C)=O)Sc2ccccc21	.	1	.
CCC(=O)N(Cc1c(C)nn(-c2ccccc2)c1Cl)c1ccc(Cl)cc1	6	1	-51
CC(=O)N1CC2([N+](=O)[O-])CN(C(C)=O)CC([N+](=O)[O-])(C1)C2(C)C	.	0	.
COc1cc(/C=N/NC(=O)c2ccncc2)ccc1OC(=O)c1ccccc1Cl	.	1	.
COc1ccc(N(CCCN2C(=O)c3cccc4cccc(c34)C2=O)C(=O)c2cccs2)cc1	2	6	-66
